Results as given in ChEMBL document CHEMBL4152330, “Arylamino containing hydroxamic acids as potent urease inhibitors for the treatment of Helicobacter pylori infection” (Eur J Med Chem, 2018).
Calls of active or inactive are those of the source. No cut-off for these calls is given here.

Columns and labels:
[1] = target: T1, Urease subunit alpha/Urease subunit beta (Helicobacter pylori (strain ATCC 700392 / 26695) (Campylobacterpylori), UniProt P69996); assay: Mixed type non-competitive inhibition of urease in Helicobacter pylori ATCC 43504 assessed as enzyme-substrate-inhibitor complex constant preincubated for 1.5 hrs by indophenol method; assay type: protein-complex assay, Helicobacter pylori NCTC 11637 = CCUG 17874 = ATCC 43504
Procedure, shortened: (§1)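 Crude H. pylori ATCC 43504 urease with compound pre-incubated 1.5 h at room temperature, then ammonia production velocity measured by indophenol method across a urea concentration gradient at each fixed inhibitor concentration. V–[S] data fitted nonlinearly to assign inhibition type. Fitting constants plotted linearly against [I]; Ki and K'i taken from X-axis intercepts. Triplicate.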

[2] = target: T1, Urease subunit alpha/Urease subunit beta; assay: Inhibition of urease in Helicobacter pylori ATCC 43504 assessed as reduction in ammonia production preincubated for 1.5 hrs by indophenol method; assay type: protein-complex assay, Helicobacter pylori NCTC 11637 = CCUG 17874 = ATCC 43504
Procedure, shortened: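 Crude urease was prepared from H. pylori harvested from broth, PBS-washed, frozen at -80 °C, sonicated with protease inhibitors, centrifuged, desalted on Sephadex G-25 and stored in 50% glycerol at 4 °C. Enzyme (10 U) was preincubated with test compound for 1.5 h at room temperature. Ammonia production was read by the Weatherburn indophenol method.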

[3] = target: T1, Urease subunit alpha/Urease subunit beta; assay: Mixed type non-competitive inhibition of urease in Helicobacter pylori ATCC 43504 assessed as reduction in ammonia production preincubated for 1.5 hrs by indophenol method; assay type: protein-complex assay, Helicobacter pylori NCTC 11637 = CCUG 17874 = ATCC 43504; procedure, shortened: as §1
[4] = target: T1, Urease subunit alpha/Urease subunit beta; assay: Inhibition of Helicobacter pylori ATCC 43504 urease assessed as reduction in ammonia production preincubated for 1.5 hrs under cell free condition by indophenol method; assay type: protein-complex assay, Helicobacter pylori NCTC 11637 = CCUG 17874 = ATCC 43504
Procedure, shortened: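 Crude urease from sonicated ATCC 43504 cells (grown microaerobically in Brucella broth with 10% sheep blood), desalted on Sephadex G-25 and stored in 50% glycerol at 4 °C. Enzyme (10U) pre-incubated with test compound 1.5 h at room temperature. Ammonia production read by Weatherburn indophenol method.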

[5] = target: T2, Urease subunit alpha/Urease subunit beta (Helicobacter pylori (strain ATCC 700392 / 26695) (Campylobacterpylori)) (UniProt P69996+P14916); assay: Ratio of IC50 for Helicobacter pylori ATCC 43504 urease under cell free condition to IC50 for urease in intact Helicobacter pylori ATCC 43504; assay type: protein-complex assay; conditions: Helicobacter pylori NCTC 11637 = CCUG 17874 = ATCC 43504
Procedure, shortened: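 Cell-free arm: desalted crude H. pylori urease lysate (10 U) was preincubated with compound for 1.5 h at room temperature. Intact-cell arm: the same set-up with H. pylori cell suspension (4.0 × 10^7 CFU/mL) in place of the enzyme. Ammonia was measured by the indophenol method in both arms.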

[6] = target: T2, Urease subunit alpha/Urease subunit beta (Helicobacter pylori (strain ATCC 700392 / 26695) (Campylobacterpylori)); assay: Potency index, ratio of AHA IC50 to compound IC50 for Helicobacter pylori ATCC 43504 urease assessed as reduction in ammonia production preincubated for 1.5 hrs under cell free condition by indophenol method; assay type: protein-complex assay; conditions: Helicobacter pylori NCTC 11637 = CCUG 17874 = ATCC 43504
[7] = test system: Helicobacter pylori; assay: Antibacterial activity against Helicobacter pylori ATCC 43504 infected in Kunming mouse assessed as bacterial eradication at 32 mg/kg, po bid treated for 14 days relative to control; assay type: functional, NCTC 11637 = CCUG 17874 = ATCC 43504
Procedure, shortened: (§2)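 Mice (18–22 g) fasted 4 h, then given 0.2 mol/L NaHCO3 intragastrically. Fifteen min later they were inoculated intragastrically with H. pylori (1 × 10^9 cfu/mL), once daily for a week. Three weeks later mice were randomized (n=13/group). Compound in 0.5% CMC-Na was given intragastrically at 8:00 and 18:00 daily for 14 days. Eradication was compared with an untreated infected model group.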

[8] = test system: Helicobacter pylori; assay: Antibacterial activity against Helicobacter pylori ATCC 43504 infected in Kunming mouse assessed as reduction in gastric mucosa injury in mouse stomach at 32 mg/kg, po bid treated for 14 days by hematoxylin and eosin staining based assay; assay type: functional, organism-based; conditions: NCTC 11637 = CCUG 17874 = ATCC 43504
Procedure, shortened: (§3)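 KM mice (18–22 g) were pretreated with NaHCO3 and infected intragastrically with H. pylori (1 × 10^9 cfu/mL) daily for one week. After three weeks, groups (n=13) received compound in 0.5% CMC-Na intragastrically b.i.d. for 14 days. Part of each stomach was fixed in 4% paraformaldehyde, paraffin-embedded and cut at 3.0 µm to assess gastric mucosal lesions against an untreated infected model.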

[9] = test system: Helicobacter pylori; assay: Antibacterial activity against Helicobacter pylori ATCC 43504 infected in Kunming mouse assessed as bacterial eradication at 128 mg/kg, po bid treated for 14 days relative to control; assay type: functional, NCTC 11637 = CCUG 17874 = ATCC 43504; procedure, shortened: as §2
[10] = Acute toxicity in po dosed Kunming mouse assessed as induction of mortality administered as single dose and measured after 14 days; assay type: organism-based; conditions: in vivo
Procedure, shortened: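 Male and female adult KM mice, 18–22 g, n=10 per group. Single intragastric dose of 500, 1000, 2000, 3000 or 5000 mg/kg in 0.5% CMC-Na, 200 μL per mouse; controls received vehicle alone. Mortality recorded over 14 days. LD50 estimated by probit analysis.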

[11] = test system: Helicobacter pylori; assay: Antibacterial activity against Helicobacter pylori ATCC 43504 infected in Kunming mouse assessed as bacterial eradication at 64 mg/kg, po bid treated for 14 days relative to control; assay type: functional, NCTC 11637 = CCUG 17874 = ATCC 43504; procedure, shortened: as §2
[12] = test system: Helicobacter pylori; assay: Antibacterial activity against Helicobacter pylori ATCC 43504 infected in Kunming mouse assessed as bacterial eradication at 16 mg/kg, po bid treated for 14 days relative to control; assay type: functional, NCTC 11637 = CCUG 17874 = ATCC 43504; procedure, shortened: as §2
[13] = test system: Helicobacter pylori; assay: Antibacterial activity against Helicobacter pylori ATCC 43504 infected in Kunming mouse assessed as reduction in gastric mucosa injury in mouse stomach at 16 mg/kg, po bid treated for 14 days by hematoxylin and eosin staining based assay; assay type: functional, organism-based; conditions: NCTC 11637 = CCUG 17874 = ATCC 43504; procedure, shortened: as §3

T2 sequence (P14916 whole entry, looked up): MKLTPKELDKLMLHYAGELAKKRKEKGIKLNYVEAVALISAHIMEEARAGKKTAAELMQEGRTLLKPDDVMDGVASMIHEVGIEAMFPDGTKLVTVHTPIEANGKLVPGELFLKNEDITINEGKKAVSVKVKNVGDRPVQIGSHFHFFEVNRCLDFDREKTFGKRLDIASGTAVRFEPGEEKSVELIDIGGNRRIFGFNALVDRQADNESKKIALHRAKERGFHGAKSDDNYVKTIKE
T2 sequence (P69996 whole entry, looked up): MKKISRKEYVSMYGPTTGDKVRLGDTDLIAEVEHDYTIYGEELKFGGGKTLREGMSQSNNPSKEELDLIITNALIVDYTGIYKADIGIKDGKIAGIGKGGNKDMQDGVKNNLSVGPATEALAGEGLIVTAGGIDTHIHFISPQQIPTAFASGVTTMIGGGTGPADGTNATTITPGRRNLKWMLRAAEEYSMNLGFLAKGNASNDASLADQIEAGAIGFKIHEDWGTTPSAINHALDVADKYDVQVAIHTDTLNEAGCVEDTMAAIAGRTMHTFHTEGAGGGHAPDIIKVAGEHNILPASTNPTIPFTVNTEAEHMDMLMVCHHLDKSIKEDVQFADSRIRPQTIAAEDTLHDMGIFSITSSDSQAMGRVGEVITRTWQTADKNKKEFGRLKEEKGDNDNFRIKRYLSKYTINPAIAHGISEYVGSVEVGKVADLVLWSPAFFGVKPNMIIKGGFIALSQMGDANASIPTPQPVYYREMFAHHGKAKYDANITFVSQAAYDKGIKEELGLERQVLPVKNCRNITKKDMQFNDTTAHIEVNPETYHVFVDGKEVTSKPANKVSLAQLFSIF
T1 sequence (P69996 whole entry): as the sequence (P69996 whole entry, looked up) above
T1 sequence (P14916 whole entry, further chain): as the sequence (P14916 whole entry, looked up) above

## O=C(CNc1cc(Cl)cc(Cl)c1)NO
[1]
  Ki: 0.315 µM
[2]
  IC50: 16.9 µM
[3]
  Ki: 1.66 µM
[4]
  IC50: 0.13 µM
[5]
  Ratio IC50: 46 to 110

## O=C(CNc1ccccc1Cl)NO
[4]
  IC50: 58.9 µM
[5]
  Ratio IC50: 46 to 110

## COc1cccc(NCC(=O)NO)c1
[4]
  IC50: 21.8 µM
[5]
  Ratio IC50: 46 to 110

## O=C(CNc1ccccc1)NO
[4]
  IC50: 4.67 µM
[5]
  Ratio IC50: 46 to 110

## COc1ccc(NCC(=O)NO)cc1
[4]
  IC50: 69.8 µM
[5]
  Ratio IC50: 46 to 110

## O=C(CCNc1cc(Cl)ccc1Cl)NO
[2]
  IC50: 29.5 µM
[4]
  IC50: 0.45 µM
[5]
  Ratio IC50: 46 to 110

## O=C(CNc1ccc(Br)cc1)NO
[6]
  Ratio IC50: 2 to 24
[4]
  IC50: 2.01 µM
[5]
  Ratio IC50: 46 to 110

## CC(=O)NO [ACETOHYDROXAMIC ACID]
[2]
  IC50: 172 µM
[7]
  Activity: 44.4%
[8]
  Activity: Active
[5]
  Ratio IC50: 46 to 110

## O=C(CCNc1ccccc1)NO
[4]
  IC50: 1.22 µM
[5]
  Ratio IC50: 46 to 110

## O=C(CNc1c(Cl)cccc1Cl)NO
[4]
  IC50: 191 µM
[5]
  Ratio IC50: 46 to 110

## O=C(CCNc1c(Cl)cccc1Cl)NO
[4]
  IC50: 25 µM
[5]
  Ratio IC50: 46 to 110

## COc1ccccc1NCC(=O)NO
[4]
  IC50: 152 µM
[5]
  Ratio IC50: 46 to 110

## O=C(CCNc1cccc(Cl)c1Cl)NO
[4]
  IC50: 3.83 µM
[5]
  Ratio IC50: 46 to 110

## Cc1cc(C)cc(NCCC(=O)NO)c1
[4]
  IC50: 2.93 µM
[5]
  Ratio IC50: 46 to 110

## O=C(CCNc1cc(F)cc(F)c1)NO
[4]
  IC50: 1.52 µM
[5]
  Ratio IC50: 46 to 110

## O=C(CCNc1ccc(Cl)c(Cl)c1)NO
[2]
  IC50: 38.9 µM
[4]
  IC50: 0.71 µM
[5]
  Ratio IC50: 46 to 110

## O=C(CCNc1ccc(F)cc1)NO
[2]
  IC50: 17.9 µM
[4]
  IC50: 0.18 µM
[5]
  Ratio IC50: 46 to 110

## COc1cc(NCC(=O)NO)cc(OC)c1
[4]
  IC50: 2.28 µM
[5]
  Ratio IC50: 46 to 110

## O=C(CNc1cccc([N+](=O)[O-])c1)NO
[4]
  IC50: 8.21 µM
[5]
  Ratio IC50: 46 to 110

## O=C(CNc1ccc(Cl)cc1)NO
[4]
  IC50: 2.47 µM
[5]
  Ratio IC50: 46 to 110

## O=C(CCNc1ccccc1[N+](=O)[O-])NO
[4]
  IC50: 10.5 µM
[5]
  Ratio IC50: 46 to 110

## O=C(CNc1cccc(Cl)c1Cl)NO
[4]
  IC50: 14.8 µM
[5]
  Ratio IC50: 46 to 110

## O=C(CCNc1cccc([N+](=O)[O-])c1)NO
[4]
  IC50: 5.1 µM
[5]
  Ratio IC50: 46 to 110

## O=C(CNc1cccc(Br)c1)NO
[6]
  Ratio IC50: 2 to 24
[2]
  IC50: 48.1 µM
[4]
  IC50: 0.86 µM
[5]
  Ratio IC50: 46 to 110

## O=C(CCN1CCCc2ccccc21)NO
[4]
  IC50: 21.1 µM
[5]
  Ratio IC50: 46 to 110

## O=C(CNc1ccc(Cl)cc1Cl)NO
[4]
  IC50: 66.1 µM
[5]
  Ratio IC50: 46 to 110

## O=C(CN1CCCc2ccccc21)NO
[4]
  IC50: 71.1 µM
[5]
  Ratio IC50: 46 to 110

## O=C(CNc1cccc(Cl)c1)NO
[4]
  IC50: 1.15 µM
[5]
  Ratio IC50: 46 to 110

## O=C(CCNc1ccccc1Br)NO
[2]
  IC50: 14.5 µM
[4]
  IC50: 0.13 µM
[5]
  Ratio IC50: 46 to 110

## O=C(CNc1cc(F)cc(F)c1)NO
[4]
  IC50: 5.11 µM
[5]
  Ratio IC50: 46 to 110

## O=C(CNc1ccc(Cl)c(Cl)c1)NO
[2]
  IC50: 41.6 µM
[4]
  IC50: 0.76 µM
[5]
  Ratio IC50: 46 to 110

## O=C(CCNc1ccccc1Cl)NO
[2]
  IC50: 5.91 µM
[9]
  Activity: 100%
[7]
  Activity: 84.6%
[4]
  IC50: 0.055 µM
[10]
  LD50 at 336 h: 3350 mg/kg
[8]
  Activity: Active
[5]
  Ratio IC50: 46 to 110
[11]
  Activity: 92.3%

## O=C(CNc1ccccc1Br)NO
[6]
  Ratio IC50: 2 to 24
[4]
  IC50: 12.3 µM
[5]
  Ratio IC50: 46 to 110

## Cc1ccc(NCC(=O)NO)cc1
[4]
  IC50: 3.91 µM
[5]
  Ratio IC50: 46 to 110

## Cc1cc(C)cc(NCC(=O)NO)c1
[4]
  IC50: 2.12 µM
[5]
  Ratio IC50: 46 to 110

## O=C(CCNc1cc(Cl)cc(Cl)c1)NO
[1]
  Ki: 0.153 µM
[2]
  IC50: 3.9 µM
[9]
  Activity: 100%
[7]
  Activity: 92.3%
[3]
  Ki: 1.57 µM
[4]
  IC50: 0.043 µM
[10]
  LD50 at 336 h: 2980 mg/kg
[8]
  Activity: Active
[5]
  Ratio IC50: 46 to 110
[11]
  Activity: 100%

## O=C(CCNc1ccc([N+](=O)[O-])cc1)NO
[4]
  IC50: 1.23 µM
[5]
  Ratio IC50: 46 to 110

## COc1ccccc1NCCC(=O)NO
[4]
  IC50: 1.64 µM
[5]
  Ratio IC50: 46 to 110

## O=C(CNc1ccc(F)cc1)NO
[4]
  IC50: 7.41 µM
[5]
  Ratio IC50: 46 to 110

## O=C(CNc1cc(Cl)ccc1Cl)NO
[4]
  IC50: 1.64 µM
[5]
  Ratio IC50: 46 to 110

## O=C(CCNc1ccc(Cl)cc1Cl)NO
[1]
  Ki: 0.0602 µM
[6]
  Ratio IC50: > 1500
[12]
  Activity: 92.3%
[2]
  IC50: 0.14 µM
[7]
  Activity: 100%
[3]
  Ki: 0.442 µM
[13]
  Activity: Active
[4]
  IC50: 0.018 µM
[10]
  LD50 at 336 h: 3130 mg/kg
[8]
  Activity: Active
[5]
  Ratio IC50: 46 to 110
[11]
  Activity: 100%
